From ChEMBL document CHEMBL5120974, “Antitubercular Activity of Novel 2-(Quinoline-4-yloxy)acetamides with Improved Drug-Like Properties” (ACS Med Chem Lett, 2022)
Values after ≈ are worked out from the molar mass of the structure shown.

Experiments:
Format in all cases: functional
[1] = test system: Mycobacterium tuberculosis; test: Antitubercular activity against Multidrug-resistant Mycobacterium tuberculosis clinical isolate PT20 assessed as bacterial growth inhibition incubated for 7 days by resazurin dye based assay; details: PT20, 168 h, time 7 day
[2] = test system: Mycobacterium tuberculosis; test: Antitubercular activity against Multidrug-resistant Mycobacterium tuberculosis clinical isolate PT2 assessed as bacterial growth inhibition incubated for 7 days by resazurin dye based assay; details: PT2, 168 h, time 7 day
[3] = test system: Mycobacterium tuberculosis; test: Antitubercular activity against Multidrug-resistant Mycobacterium tuberculosis qcrB-T313A mutant assessed as bacterial growth inhibition incubated for 7 days by resazurin dye based assay; details: time 7 day
Outline: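 MIC measured against a spontaneous mutant selected for resistance to 2-(quinolin-4-yloxy)acetamides, with a fully sequenced genome and a single qcrB change (ACC to GCC at nucleotide 937, T313A substitution).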

[4] = test system: Mycobacterium tuberculosis; test: Antitubercular activity against Multidrug-resistant Mycobacterium tuberculosis clinical isolate PT12 assessed as bacterial growth inhibition incubated for 7 days by resazurin dye based assay; details: PT12, 168 h, time 7 day

| Compound | MIC [1] | MIC [2] | MIC [3] | MIC [4] |
| --- | --- | --- | --- | --- |
| CCc1cc(OCC(=O)Nc2ccc(N3CCCCC3)cc2)c2cc(OC)ccc2n1 | < 0.04 µM | < 0.04 µM | >23.8 µM | 0.19 µM (≈ 0.0797 µg/mL) |
| COc1ccc2nc(C)cc(OCC(=O)Nc3ccc(N4CCCCC4)cc3)c2c1 | < 0.04 µM | < 0.04 µM | >24.7 µM | 0.19 µM (≈ 0.077 µg/mL) |
| NNC(=O)c1ccncc1 [ISONIAZID] | – | – | 2.3 µM (≈ 0.315 µg/mL) | 146 µM (≈ 20 µg/mL) |
| CO[C@H]1/C=C/O[C@@]2(C)Oc3c(C)c(O)c4c(O)c(c(/C=N/N5CCN(C)CC5)c(O)c4c3C2=O)NC(=O)/C(C)=C\C=C\[C@H](C)[C@H](O)[C@@H](C)[C@@H](O)[C@@H](C)[C@H](OC(C)=O)[C@@H]1C [RIFAMPIN] | > 48.6 µM | > 48.6 µM | – | > 48.6 µM |
